Screening results as filed in PubChem BioAssay.
Arbovirus anti – antivirals against arbovirus infection, primary screen, cell-based, full library, 10K replicate subset; arbovirus infection cell-based antiviral screen; inhibition, % at 10 µM; 200,000 compounds, 0.37% hits; AID 1251, 2008; in the data active = inhibition above about 30%
Wee1 degr inh – Wee1 degradation inhibitors, primary screen, cell-based, HeLa, Wee1K328M-luciferase, luminescence. 220,000 compounds, 1.2% hits. Wee1-like protein kinase (Homo sapiens), P30291. reporter increase, % at 5 µM. HeLa Luc-Wee1K328M stability; 100% = proteasome inhibitor MG132 effect;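 active = activation above the mean of all tested compounds plus 3 SD, set per screening run, cut at about 8.8% in these data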;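 also: cells exposed to compound for 20 h before luminescence read; 0% = DMSO alone and 100% = MG132 at 30 µM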
CHOP inh – inhibitors of CHOP promoter induction, primary screen, cell-based, unfolded protein response, luciferase reporter. inhibition, % at 10 µM. 220,000 compounds, 3.8% hits. CHO-K1 CHOP-promoter luciferase, tunicamycin-induced, 15-18 h;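 active = compounds that reduced the stress-induced luciferase reporter signal by more than about 70% of percent inhibition, limit read from the data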;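 also: 0% = tunicamycin plus vehicle and 100% = wells without tunicamycin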
PKD1 kinase inh – inhibitors of human PKD1 kinase, biochemical, fluorescence polarization. Serine/threonine-protein kinase D1 (Homo sapiens), Q15139. PKD1 kinase fluorescence polarization assay. inhibition, % (concentration not given with the values). 200,000 compounds, 0.056% hits. AID 797, 2007
Rad51 HR inh – human RAD51 strand exchange inhibitors, primary screen, biochemical, fluorescence; DNA repair protein RAD51 homolog 1 (Homo sapiens), Q06609; hRad51 DNA strand exchange, fluorescence dequenching; inhibition, % at 10 µM; 200,000 compounds, 0.085% hits;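 active = inhibition above 40% at the single screening dose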;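 also: 0% = DMSO control wells and 100% = blanks with heterologous ssDNA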
Target sequence (Q06609 whole entry, looked up): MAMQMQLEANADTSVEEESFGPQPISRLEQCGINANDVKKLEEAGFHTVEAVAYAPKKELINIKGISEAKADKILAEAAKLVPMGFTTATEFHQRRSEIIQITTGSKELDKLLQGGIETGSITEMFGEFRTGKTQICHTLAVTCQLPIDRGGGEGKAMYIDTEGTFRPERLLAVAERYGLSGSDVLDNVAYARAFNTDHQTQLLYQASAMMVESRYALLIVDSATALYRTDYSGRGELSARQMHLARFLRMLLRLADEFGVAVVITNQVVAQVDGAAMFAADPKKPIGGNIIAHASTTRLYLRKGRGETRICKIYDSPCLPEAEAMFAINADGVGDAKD
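Assay system: Human Rad51 nucleoprotein filaments preassembled on unlabelled ssDNA | Reagent: Donor/quencher-labelled 47-bp dsDNA substrate | Doses: One concentration, 10 µM final | Times: 37 °C 15-min filament assembly, 30-min compound preincubation, 15-min exchange | Technique: Fluorescein emission 520 nm, excitation 485 nm | Benchmarks: Plate control and blank wells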
L major viab – Leishmania major promastigote growth inhibition, primary screen. inhibition, % at 10 µM. 200,000 compounds, 9% hits. Leishmania major promastigotes, resazurin fluorescence viability;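 also: promastigotes grown with compound for 44 hours at 28 °C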
CHOP confirm – retest of CHOP induction inhibitors, confirmation, cell-based | shares compounds with CHOP inh | CHO-CHOP promoter luciferase reporter, tunicamycin-induced, luminescence | inhibition, % at 10 µM | 2,100 compounds, 45% hits;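 active = mean of three repeat readings of reporter signal inhibition above a set limit, cut at about 70% in these data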;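 also: 0% = tunicamycin plus vehicle and 100% = wells lacking tunicamycin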
Starred values were filed as active, the others as inactive; . = not tested or not shown. In the library only some 12% were active in any assay of this set; here they are far more common. Rule as the data show it, unless noted: active = inhibition above about 50%; inactive = the rest.

SMILES	Arbovirus anti	Wee1 degr inh	CHOP inh	PKD1 kinase inh	Rad51 HR inh	L major viab	CHOP confirm
O=[N+]([O-])c1ccc(S(=O)(=O)CC(CN2CCCCC2)N2CCCCC2)cc1 (stereo unspecified)	-27	-2	105*	-5	6	101*	95*
Cc1cccc(/N=C/c2sc3ccccc3c2O)n1	.	2	14	.	-75	.	.
Cc1ccc(S(=O)(=O)N(C)C)cc1NC(=O)COC(=O)c1sc2cc(Cl)ccc2c1Cl	.	-2	10	.	4	.	.
CC(=O)N/C(=C\c1ccccc1)C(=O)Nc1ccccc1C	6	-1	1	-6	-7	-1	.
O=C(NCCc1ccccc1)C1CCC(CNS(=O)(=O)c2cccs2)CC1 (stereo unspecified)	-1	1	8	1	17	-1	.
Cc1ccc(O)c(C(=O)CC(=O)c2cccc(F)c2)c1	2	6	108*	-12	10	60*	53
O=C1c2ccccc2NC(c2cccc(O)c2)N1NS(=O)(=O)c1ccccc1 (stereo unspecified)	8	5	2	3	10	5	.
COc1ccc(C(=O)NCc2nnc(SCC(=O)Nc3nc4ccccc4s3)o2)cc1	-1	-2	35	6	0	49	.
O=C(Nc1nc(-c2ccc(F)c(F)c2)cs1)c1cnccn1	.	-1	8	.	-44	.	.
O=C1CSC(c2ccccn2)N1c1ccc(C(F)(F)F)cc1 (stereo unspecified)	.	-2	7	.	16	.	.
CC(=O)c1cc2c(cc1NC(=O)CN1CCN(c3ccc(F)cc3)CC1)OCO2	11	5	97*	-10	-2	-4	19
CCOC(=O)c1sc(NC(=O)c2ccc(Cl)s2)cc1C	-5	-1	60	-1	-7	-8	.
CC(=O)NC(=O)Nc1sc(=S)n(C)c1C	0	-1	-14	0	3	4	.
O=C(NCCO)c1ccc(CSc2nc3ccccc3[nH]2)cc1	-1	-1	2	6	-17	-3	.
Cc1ccc(-n2c(SCC(=O)N(C)C3CCS(=O)(=O)C3)nc3ccccc3c2=O)cc1 (stereo unspecified)	9	0	-3	-6	-5	-4	.
Nc1cccc2c1C(=O)N(C(=O)/C=C/c1ccc(F)cc1)C2=O	1	4	103*	-7	-11	-4	-111
O=C(CCl)Nc1cn(-c2ccccc2)nc1-c1ccc(F)cc1	-30	-3	105*	-5	3	84*	100*
CCOC(=O)C1CCN(C(=O)CSc2ccccc2Cl)CC1	3	2	4	2	1	-1	.
Cn1c(=O)cc(SCC(=O)NCCC2=CCCCC2)c2ccc(Cl)cc21	2	0	97*	0	.	18	90*
O=C(N/N=C/c1cccc(Cl)c1)c1c(O)c2c([nH]c1=O)CCCC2	.	1	98*	.	15	.	-7
CCN1/C(=C/C=C/C=C/c2sc3ccccc3[n+]2CC)Sc2ccccc21	-45	2	104*	-3	-11	100*	119*
Cc1ccc(C)c(OCC(=O)Nc2nonc2NC(=O)COc2cc(C)ccc2C)c1	4	-1	101*	-19	3	-1	64
CCCc1cc(C(=O)Nc2cc(Br)ccc2O)no1	35*	3	.	-6	4	-16	-10
O=C(Cn1c2ccc(F)cc2c2nc3n(c(=O)c21)CCS3)Nc1ccc(Cl)cc1F	-10	7	96*	-11	-13	1	19
CC(=O)N1CC(=O)N=C1SCC(=O)Nc1nc(-c2ccccc2)c(-c2ccccc2)s1	-2	-3	49	-3	14	-13	.
SMILES	Arbovirus anti	Wee1 degr inh	CHOP inh	PKD1 kinase inh	Rad51 HR inh	L major viab	CHOP confirm
Cc1ccc(S(=O)(=O)Nc2ccc(NC(=O)Nc3cccc(C(F)(F)F)c3)cc2)cc1	-41	0	99*	-6	-4	70*	116*
CCOC(=O)Cc1cc(-c2ccc(O)cc2)nc2ccc3ccccc3c12	-1	1	101*	-11	.	15	96*
CNC(=O)c1nnsc1S(=O)(=O)c1ccc(Cl)cc1	-37	-3	107*	-7	-3	59*	114*
CN(C)S(=O)(=O)c1ccc(-c2csc(N/N=C/c3ccc(O)cc3)n2)cc1	.	-1	18	.	6	.	.
Oc1ccc(Oc2ccc3c(C(F)(F)F)cc(C(F)(F)F)nc3n2)cc1	11	-1	98*	13	0	0	101*
COc1ccccc1C(=O)NCC1(c2ccccc2)CCCC1	1	0	11	-2	-12	7	.
O=C(Cc1ccccc1)Nc1ccc(N2CCN(Cc3ccccc3F)CC2)cc1	4	1	70	5	6	-3	.
CC(C)(C)c1ccc(OCCNC(=S)Nc2ccccc2)cc1	-33	-2	104*	-1	-2	15	72*
COc1ccccc1-c1cc(C(F)(F)F)nc(S(C)(=O)=O)n1	-46	3	112*	2	.	27	-336
Cc1cccc(N/N=C(\C=N\N)C(=O)c2ccc(Br)cc2)c1	-17	-1	103*	3	17	13	35
COc1ccccc1C1=NNC(=Nc2cccc(S(=O)(=O)N(C)C)c2)SC1	-20	-3	54	-2	19	-6	.
Cc1ccc2oc(-c3cccc(NC(=O)Cn4cnc5c(=O)n(C)c(=O)n(C)c54)c3)nc2c1	-14	1	104*	-3	2	-2	69
CC(=O)C1C(c2ccccc2Cl)NC(=O)NC1(O)C(F)(F)F (stereo unspecified)	6	4	-41	1	3	-6	.
CCN(CC)S(=O)(=O)c1ccc(NC(=S)NC(=O)CC(C)C)cc1	-3	-1	44	-1	9	1	.
Fc1ccc(-n2nnnc2-c2cnc(-c3cccs3)nc2C(F)(F)F)cc1	24	1	105*	1	4	23	121*
CCC(=O)Nc1ccc(-c2csc(C)n2)cc1	-2	2	-7	-12	18	-8	.
COc1ccc(-c2nc3ccc(N4CCCC4)cc3c(=O)[nH]2)cc1OC	-9	-1	103*	5	.	21	16
CCNC(=S)N/N=C/c1cc(Br)cc(Br)c1OC	-10	-2	102*	-6	2	-2	80*
Oc1ccccc1-c1cc(-c2ccccc2Cl)[nH]n1	-8	4	99*	-11	-8	15	10
COc1ccccc1-c1nnc(NC(=O)c2ccc(S(=O)(=O)N(C)Cc3ccccc3)cc2)o1	-5	-1	97*	0	-7	97*	97*
